Assay results gathered from unrelated publications.
Compare with care: the assays were run in different laboratories.
Target: Cannabinoid receptor 1 (CNR1, Homo sapiens, UniProt P21554)

Clc1ccc2c(C3CCN(CCc4c[nH]c5ccccc45)CC3)c[nH]c2c1
inhibition (ligand displacement, radioligand; 10 µM): -27%

COCc1c(-c2cc3cc(C)cc(OC)c3s2)c2c(N)ncnn2c1CN1CCNC(=O)C1
inhibition (ligand displacement, radioligand; 10 µM): 26%

CCOC(=O)C(CC)(CCCSCCOCCOCCNc1ccc([N+](=O)[O-])c2nonc12)NC(=O)c1ccc(C2CC2)c(Cc2ccc(F)cc2)n1 (racemic)
Emax (cAMP, agonist): 126%

CCN(CC)CCCC[C@H](NC(=O)[C@H](CC(C)C)NC(=O)[C@H](C)NC(=O)[C@H](Cc1ccccc1)NC(=O)c1ccc(C(C)(C)C)cc1)C(=O)N[C@@H](CO)C(=O)OC
remaining binding (ligand displacement, radioligand; 10 µM): 113%

O=C1N=C(N2CCCCN2)S/C1=C\c1ccc(F)cc1O
inhibition (ligand displacement, radioligand; 10 µM): < 10%

COc1ccc(S(=O)(=O)N2CCCCC2)cc1C
inhibition (ligand displacement, radioligand; 10 µM): < 30%

CC(C)C(NC(=O)c1nn(Cc2ccc(F)cc2)c2ccccc12)C(N)=O (centres unmarked)
Emax (calcium signal, agonist, fluorescence): 120%

c1ccc(C(NCCNC(c2ccccc2)c2ccccc2)c2ccccc2)cc1
inhibition (cell-free assay; 10 µM): 102%

CC(C)N1CCC[C@H]1CNC(=O)c1cn(C2CCCC2)c(=O)c2c1c1ccccc1n2C
inhibition (ligand displacement, radioligand; 10 µM): 48%

N#Cc1c(Oc2cccc(OS(=O)(=O)CCCC(F)(F)F)c2)cccc1C(F)(F)F
Emax (calcium signal, agonist, fluorescence; CHO): 39%

CN(CCN1CCC(OC(=O)Nc2ccccc2-c2ccccc2)CC1)C(=O)c1ccc(CN2CCC(C(N)=O)CC2)cc1
inhibition (ligand displacement, radioligand; 1 µM): -3%
